Calls of active or inactive are those of the source. The rule behind the calls is not given here.

Data set [1] concerns Salmonella typhimurium. As to the kind of experiment: Antimicrobial activity against sifA gene-deficient Salmonella enterica Typhimurium 14028 infected in RAW 264.7 cells assessed as growth inhibition at 200 uM after 2 to 16 hrs postinfection by flow cytometry relative to untreated control. It is filed as functional, organism-based. The settings on record: Salmonella enterica subsp. enterica serovar Typhimurium.

Data set [2] concerns Salmonella typhimurium. Briefly: Antimicrobial activity against Salmonella enterica Typhimurium 14028 infected in RAW 264.7 cells assessed as decrease in bacterial growth yield at 200 uM after 16 hrs postinfection by flow cytometry in presence of 10 ug/ml of intracellular replication inhibitor tetracycline. It counts as functional, organism-based. The settings on record: Salmonella enterica subsp. enterica serovar Typhimurium. A general note: In flow cytometry, cells or beads pass a laser one at a time.

Data set [3] has as its system RAW264.7. As to the kind of experiment: Cytotoxicity against mouse RAW264.7 cells at 200 uM by LDH release assay. It counts as cell-based. Conditions: raw264.7, 200 µM. (In general: LDH leaks from cells whose membrane has failed.)
In data set [4] the test system is RAW264.7. As to the kind of experiment: Induction of apoptosis in mouse RAW264.7 cells assessed as necrotic cells at 200 uM after 16 hrs using annexin V-propidium iodide staining by flow cytometry. It counts as cell-based. The settings on record: raw264.7, 16 h. Summed up: (§1)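 RAW264.7 cells kept 16 h with or without compound in DMSO. Cells stained with annexin V-FITC plus propidium iodide and analysed by flow cytometry. Populations given as percent of all cells counted, with standard deviations.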

Data set [5] has as its system Salmonella typhimurium. As to the kind of experiment: Antimicrobial activity against Salmonella enterica Typhimurium 14028 infected in RAW 264.7 cells assessed as decrease in IL-6 secretion from infected cells at 200 uM after 16 hrs postinfection by ELISA relative to untreated control. It is filed as functional, organism-based. The settings on record: Salmonella enterica subsp. enterica serovar Typhimurium. (In general: ELISA stands for enzyme-linked immunosorbent assay.)

Data set [6] concerns Salmonella typhimurium. As to the kind of experiment: Antimicrobial activity against Salmonella enterica Typhimurium 14028 infected in RAW 264.7 cells assessed as decrease in segregation of plasmid at 200 uM. The settings on record: Salmonella enterica subsp. enterica serovar Typhimurium. It counts as functional, organism-based.
In data set [7] the test system is Salmonella typhimurium. As to the kind of experiment: Antimicrobial activity against ssaV gene-deficient Salmonella enterica Typhimurium 14028 infected in RAW 264.7 cells assessed as growth inhibition at 200 uM after 2 to 16 hrs postinfection by flow cytometry relative to untreated control. The settings on record: Salmonella enterica subsp. enterica serovar Typhimurium. It counts as functional, organism-based.

In data set [8] the test system is Salmonella typhimurium. As to the kind of experiment: Antimicrobial activity against sseG gene-deficient Salmonella enterica Typhimurium 14028 infected in RAW 264.7 cells assessed as growth inhibition at 200 uM after 2 to 16 hrs postinfection by flow cytometry relative to untreated control. It counts as functional, Salmonella enterica subsp. enterica serovar Typhimurium.

Data set [9] concerns Salmonella typhimurium. Briefly: Antimicrobial activity against sseF gene-deficient Salmonella enterica Typhimurium 14028 infected in RAW 264.7 cells assessed as growth inhibition at 200 uM after 2 to 16 hrs postinfection by viable counting relative to untreated control.
Data set [10] has as its system Salmonella typhimurium. As to the kind of experiment: Antimicrobial activity against Salmonella enterica Typhimurium 14028 infected in RAW 264.7 cells assessed as growth inhibition at 200 uM treated 6 hr postinfection measured after 16 hrs of postinfection by flow cytometry. It is filed as functional, organism-based. The settings on record: Salmonella enterica subsp. enterica serovar Typhimurium.

For data set [11], the system named is Salmonella typhimurium. As to the kind of experiment: Antimicrobial activity against Salmonella enterica Typhimurium 14028 infected in RAW 264.7 cells assessed as decrease in TNF-alpha secretion from infected cells at 200 Um after 16 hrs postinfection by ELISA relative to untreated control. Conditions: Salmonella enterica subsp. enterica serovar Typhimurium. It is filed as functional, organism-based.

Data set [12] deals with Salmonella typhimurium. Briefly: bacteriostatic activity against Salmonella enterica Typhimurium 14028 infected in RAW 264.7 cells assessed as decrease intracellular bacteria at 200 uM after 16 hrs postinfection by GFP-based fluorescent reduction assay. It counts as functional, organism-based. The settings on record: Salmonella enterica subsp. enterica serovar Typhimurium.

Data set [13] has as its system Salmonella typhimurium. Briefly: Antimicrobial activity against Salmonella enterica Typhimurium 14028 infected in RAW 264.7 cells assessed as growth inhibition at 200 uM treated 4 hr postinfection measured after 16 hrs of postinfection by flow cytometry. It is filed as functional, organism-based. The settings on record: Salmonella enterica subsp. enterica serovar Typhimurium.

The subject of data set [14] is Salmonella typhimurium. Briefly: Antimicrobial activity against Salmonella enterica Typhimurium 14028 infected in RAW 264.7 cells assessed as inhibition of inducible nitric oxide synthase expression in infected cells at 200 uM by Immunoblotting relative to untreated control. It is filed as functional, organism-based. Conditions: Salmonella enterica subsp. enterica serovar Typhimurium.

Data set [15] relates to Salmonella typhimurium. Briefly: Bacteriostatic activity against Salmonella enterica Typhimurium 14028 infected in RAW 264.7 cells assessed as decrease in bacterial growth yield at 200 uM after 16 hrs postinfection by flow cytometry. The settings on record: Salmonella enterica subsp. enterica serovar Typhimurium. It counts as functional, organism-based.
Data set [16] has as its system Salmonella typhimurium. Briefly: Antimicrobial activity against Salmonella enterica Typhimurium 14028 infected in RAW 264.7 cells assessed as delayed degradation of IkappaB-alpha in infected cells at 200 uM after 20 mins postinfection by Immunoblotting relative to untreated control. It is filed as functional, organism-based. Conditions: Salmonella enterica subsp. enterica serovar Typhimurium.

Data set [17] concerns RAW264.7. Briefly: Induction of apoptosis in mouse RAW264.7 cells assessed as late apoptotic cells at 200 uM after 16 hrs using annexin V-propidium iodide staining by flow cytometry. It counts as cell-based. The settings on record: raw264.7, 16 h. Put shortly: as §1
In data set [18] the test system is Salmonella typhimurium. Briefly: Antimicrobial activity against Salmonella enterica Typhimurium 14028 infected in RAW 264.7 cells assessed as delayed degradation of IkappaB-alpha in infected cells at 200 uM after 40 mins postinfection by Immunoblotting relative to untreated control. It is filed as functional, organism-based. Conditions: Salmonella enterica subsp. enterica serovar Typhimurium.

In data set [19] the test system is RAW264.7. Briefly: Induction of apoptosis in mouse RAW264.7 cells assessed as early apoptotic cells at 200 uM after 16 hrs using annexin V-propidium iodide staining by flow cytometry. It counts as cell-based. Conditions: raw264.7, 16 h. Summed up:
as §1

The subject of data set [20] is Salmonella typhimurium. As to the kind of experiment: Antimicrobial activity against Salmonella enterica Typhimurium 14028 infected in RAW 264.7 cells assessed as growth inhibition at 200 uM treated 3 hr before infection measured after 16 hrs of postinfection by flow cytometry. It counts as functional, organism-based. Conditions: Salmonella enterica subsp. enterica serovar Typhimurium.

In data set [21] the test system is RAW264.7. Briefly: Induction of apoptosis in mouse RAW264.7 cells assessed as late apoptotic cells at 100 nM after 16 hrs using annexin V-propidium iodide staining by flow cytometry. It is filed as cell-based. Conditions: raw264.7, 16 h, 0.1 µM. Summed up:
(§2)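 RAW264.7 cells cultured with compound for 16 h, DMSO as control. Cells stained with annexin V-FITC plus propidium iodide and analysed by flow cytometry. Populations given as percentages of all cells counted, with standard deviations.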

Data set [22] relates to RAW264.7. As to the kind of experiment: Induction of apoptosis in mouse RAW264.7 cells assessed as early apoptotic cells at 100 nM after 16 hrs using annexin V-propidium iodide staining by flow cytometry. The settings on record: raw264.7, 16 h, 0.1 µM. It counts as cell-based. Put shortly: as §2
Data set [23] relates to Salmonella typhimurium. Briefly: Antimicrobial activity against Salmonella enterica Typhimurium 14028 infected in RAW 264.7 cells assessed as […] nitric oxide production in infected cells at 100 nM. It is filed as functional, organism-based. The settings on record: Salmonella enterica subsp. enterica serovar Typhimurium. Summed up:
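Nonactivated RAW264.7 cells infected with opsonized (10% preimmune BALB/c serum, 30 min, 37°C) noninvasive-grown S. Typhimurium 14028 at MOI 10; cells pretreated 30 min before infection, then fresh medium. 1 h infection, 45 min gentamicin 50 μg/ml, then 10 μg/ml maintenance. NO measured as nitrite in medium by Griess reagent, OD 525 nm against sodium nitrite standards.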

In data set [24] the test system is Salmonella typhimurium. Briefly: Bactericidal activity against Salmonella enterica Typhimurium 14028 infected in RAW 264.7 cells assessed as decrease in bacterial growth yield at 100 nM after 16 hrs postinfection by flow cytometry in presence of 10 ug/ml of intracellular replication inhibitor tetracycline. It is filed as functional, organism-based. Conditions: Salmonella enterica subsp. enterica serovar Typhimurium.

The test system of data set [25] is RAW264.7. As to the kind of experiment: Cytotoxicity against mouse RAW264.7 cells assessed as change vacuolar pH at 200 uM using acridine orange stain by fluorescent microscope. It is filed as cell-based. The settings on record: raw264.7, 200 µM. Summed up: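 RAW264.7 cells treated with compound, then stained with acridine orange, whose fluorescence shifts upon protonation. Intravacuolar orange staining scored by fluorescence microscopy as acidified vacuoles.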

In data set [26] the test system is RAW264.7. Briefly: Induction of apoptosis in mouse RAW264.7 cells assessed as necrotic cells at 100 nM after 16 hrs using annexin V-propidium iodide staining by flow cytometry. It is filed as cell-based. The settings on record: raw264.7, 16 h, 0.1 µM. Put shortly:
as §2

In data set [27] the test system is RAW264.7. As to the kind of experiment: Cytotoxicity against mouse RAW264.7 cells at 100 nM by LDH release assay. It is filed as cell-based. The settings on record: raw264.7, 0.1 µM. Put shortly: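 RAW264.7 cells cultured with compound for 16 h. LDH released into the culture medium measured chromogenically with a cytotoxicity detection kit. Triplicates, repeated at least twice; paired t test.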

The subject of data set [28] is Salmonella typhimurium. As to the kind of experiment: Antimicrobial activity against Salmonella enterica Typhimurium 14028 infected in RAW 264.7 cells assessed as inhibition of bacterial replication at 100 nM treated 30 mins before infection measured after 2 to 16 hrs postinfection by flow cytometry. It counts as functional, organism-based. Conditions: Salmonella enterica subsp. enterica serovar Typhimurium.

On to `COc1ccc2[nH]c([S+]([O-])Cc3ncc(C)c(OC)c3C)nc2c1` (stereo not drawn) [OMEPRAZOLE], for which the outcome in the data set on Salmonella typhimurium [1], in the data set on Salmonella typhimurium [2], with Salmonella typhimurium [5], with Salmonella typhimurium [7], with Salmonella typhimurium [11] and with Salmonella typhimurium [14] was inactive. For the same compound, the outcome in the data set on Salmonella typhimurium [16] and with Salmonella typhimurium [18] was inactive. Besides, the Activity result in the data set on RAW264.7 [3] is “Non-toxic”; with RAW264.7 [4] it was 0.1%; in the data set with RAW264.7 [17], 15.8%; in the data set on RAW264.7 [19], 25.3%. Besides, the result in the data set with Salmonella typhimurium [6], in the data set on Salmonella typhimurium [10], with Salmonella typhimurium [12], in the data set on Salmonella typhimurium [13], in the data set on Salmonella typhimurium [15] and in the data set on Salmonella typhimurium [20] was Active. The “fold change (FC)” value with Salmonella typhimurium [8] and in the data set on Salmonella typhimurium [9] was 2 throughout.
As to `CO/C1=C\C(C)=C\[C@@H](C)[C@@H](O)[C@@H](C)C/C(C)=C/C=C/[C@H](OC)[C@@H]([C@@H](C)[C@@H](O)[C@H](C)[C@@]2(O)C[C@@H](O)[C@H](C)[C@@H](C(C)C)O2)OC1=O` [BAFILOMYCIN A1], the Activity in the data set with RAW264.7 [21] was 31.5%; with RAW264.7 [22] it was 29.2%; in the data set on RAW264.7 [25], “Toxic”; with RAW264.7 [26] it was 0.4%; in the data set on RAW264.7 [27], “Toxic”. For the same compound, the result in the data set on Salmonella typhimurium [23], in the data set on Salmonella typhimurium [24] and in the data set with Salmonella typhimurium [28] was Active.
